In brackets after ≈: the same amount, converted by molar mass.

Assay [1] can be described thus: In vitro growth inhibitory activity against KB human epidermoid carcinoma cells. The class given is functional. In short, it runs like this:
(§1)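 Cells seeded at 1 × 10^4 cells/mL in 96-well plates, MEM with 10% fetal calf serum, 37 °C, 5% CO₂, 24 h. Antifolate added in 10% MEM at final 0.15-80 ng/mL, then culture continued 72 h at 37 °C. Cell number estimated by MTT; IC50 taken as concentration giving 50% growth inhibition. Means ± SE of three experiments.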

The test system of the next assay is A549. Kind of assay: In vitro growth inhibitory activity against A549 human nonsmall cell lung carcinoma cells. It is filed as functional, cell-based. In short, it runs like this: as §1

For `CN(Cc1cnc2nc(N)nc(N)c2n1)c1ccc(C(=O)N[C@@H](CCC(=O)O)C(=O)O)cc1` [METHOTREXATE], the values for the IC50 (in assay [1]; with A549) were 5.02 ng/mL (≈ 11 nM) and 35 ng/mL (≈ 77 nM), respectively.

`Nc1nc(N)c2c(n1)NCC2CCCc1ccc(C(=O)N[C@H](CCC(=O)O)C(=O)O)cc1` (stereo not given in full): the IC50 – broadly, the midpoint of a concentration-inhibition curve – in assay [1] came out at 0.49 ng/mL (≈ 1.11 nM); with A549 it was 4.9 ng/mL (≈ 11.1 nM).

Consider `CC(CCC1CNc2nc(N)nc(N)c21)c1ccc(C(=O)N[C@H](CCC(=O)O)C(=O)O)cc1` (stereo not given in full), for which the IC50 in assay [1] worked out at 0.3 ng/mL (≈ 0.657 nM); in the assay on A549, 1.6 ng/mL (≈ 3.5 nM).

With `Nc1nc(N)c2c(CCCc3ccc(C(=O)N[C@H](CCC(=O)O)C(=O)O)cc3)c[nH]c2n1`, the IC50 was 0.27 ng/mL (≈ 0.613 nM) in assay [1] and 4.5 ng/mL (≈ 10.2 nM) in the assay on A549.

In the case of `CC(CCc1c[nH]c2nc(N)nc(N)c12)c1ccc(C(=O)N[C@H](CCC(=O)O)C(=O)O)cc1` (stereo not given in full), the values for the IC50 (in assay [1]; with A549) were 0.59 ng/mL (≈ 1.3 nM) and 2.3 ng/mL (≈ 5.06 nM), respectively.

Values taken from ChEMBL document CHEMBL1125234, “Novel pyrrolo[2,3-d]pyrimidine antifolates: synthesis and antitumor activities” (J Med Chem, 1991).
